Drawing on ChEMBL document CHEMBL2163188, “Discovery of piragliatin--first glucokinase activator studied in type 2 diabetic patients” (J Med Chem, 2012), this text covers Activity for one compound.

For data set [1], the system named is Rattus norvegicus. The data set can be described thus: Hepatic toxicity in Wistar rat assessed as increase in serum triglyceride level at 600 mg/kg, po administered as single dose after 5 days […]. Format: organism-based. To be noted: in vivo, 120 h. Set-up: dose 600 mg/kg, route oral. The essentials: (§1)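 Male Wistar rats, three per group (vehicle or test compound), given a single oral dose of 300 or 600 mg/kg. Serum triglycerides were measured. Liver sections were stained with H&E and Oil Red O to assess lipidosis.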

Data set [2] concerns Rattus norvegicus. The data set can be described thus: Hepatic toxicity in Wistar rat assessed as periportal hepatocellular microvesicular lipidosis at 600 mg/kg, po administered as single dose after 5 days by hematoxylin and eosin staining. Format: organism-based. Set-up: dose 600 mg/kg, route oral. To be noted: in vivo, 120 h. The essentials: as §1
Data set [3] concerns Rattus norvegicus. The experiment in a line: Antidiabetic activity in Wistar rat assessed as reduction of glucose level at 600 mg/kg, po administered as single dose after 5 days measured on day 3. Format: functional, organism-based. The arrangement: dose 600 mg/kg.
The subject of data set [4] is Rattus norvegicus. The data set can be described thus: Hepatic toxicity in Wistar rat assessed as lipidosis at 600 mg/kg, po administered as single dose by Oil Red O staining. To be noted: in vivo.
Data set [5] relates to Rattus norvegicus. The experiment in a line: Antidiabetic activity in Wistar rat assessed as reduction of glucose level at 250 mg/kg, po qd for 5 days measured in day 3. Type of data set: functional, organism-based. The arrangement: dose 250 mg/kg. The essentials:
(§2)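 Five-day rat study with daily oral dosing. Blood glucose was measured on day 3. Hepatic lipidosis was assessed at study end by Oil Red O staining of liver.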

The test system of data set [6] is Rattus norvegicus. The experiment in a line: Hepatic toxicity in Wistar rat assessed as lipidosis at 250 mg/kg, po qd for 5 days by Oil Red O staining. Type of data set: organism-based. The arrangement: dose 250 mg/kg, route oral. As to conditions: in vivo, 120 h. The essentials: as §2

SMILES strings stand for the structures. Active and inactive are the calls of the source. The rule behind the calls is not given here.

On to `CS(=O)(=O)c1ccc([C@H](CC2CCCC2)C(=O)Nc2nccs2)cc1`, for which the Activity in data set [1] is on record as 600%; in data set [2], “Toxic”; in data set [4], “Toxic”; in data set [6] it was “Toxic”. Moreover, the outcome in data set [3] and in data set [5] was inactive.
